# Results as given in ChEMBL document CHEMBL4715736, “Identification of anticancer agents based on the thieno[2,3-b]pyridine and 1H-pyrazole molecular scaffolds” (2016).
# Key:
# Format in all cases: functional
# Malme-3M = assay: Growth inhibition of human Malme-3M cells assessed as cell growth at 0.01 uM incubated for 48 hrs by sulforhodamine B assay relative to control; settings: read-out: Activity
# 786-0 = assay: Growth inhibition of human 786-0 cells assessed as cell growth at 0.01 uM incubated for 48 hrs by sulforhodamine B assay relative to control; settings: read-out: Activity
# Method in brief: (§1)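 NCI Developmental Therapeutics Program NCI60 panel. Compounds that were active in the 10 µM one-dose screen went on to dose–response testing. Growth at each concentration is expressed relative to untreated control (100%). GI50 (concentration giving 50% of maximal inhibition of proliferation) and TGI (concentration giving total growth inhibition) were derived from the curves.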
# T47D = assay: Growth inhibition of human T47D cells assessed as cell growth at 0.01 uM incubated for 48 hrs by sulforhodamine B assay relative to control; settings: read-out: Activity
# CAKI-1 = assay: Growth inhibition of human CAKI-1 cells assessed as cell growth at 0.1 uM incubated for 48 hrs by sulforhodamine B assay relative to control; settings: read-out: Activity; method in brief: as §1
# MOLT-4 [1] = assay: Growth inhibition of human MOLT-4 cells assessed as cell growth at 0.1 uM incubated for 48 hrs by sulforhodamine B assay relative to control; settings: read-out: Activity
# SF-295 = assay: Growth inhibition of human SF-295 cells assessed as cell growth at 100 uM incubated for 48 hrs by sulforhodamine B assay relative to control; settings: read-out: Activity
# CCRF-CEM [2] = assay: Growth inhibition of human CCRF-CEM cells assessed as cell growth at 0.01 uM incubated for 48 hrs by sulforhodamine B assay relative to control; settings: read-out: Activity; method in brief: as §1
# MDA-MB-231 = assay: Growth inhibition of human MDA-MB-231 cells incubated for 48 hrs by sulforhodamine B assay; settings: for CC50: read-out: LC50 (the source's name)
# Method in brief: (§2)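 NCI60 panel at the NCI Developmental Therapeutics Program. Only compounds active in the 10 µM screen went to dose-response testing. GI50, the concentration giving 50% of maximal inhibition of proliferation, and TGI, the concentration giving total growth inhibition, were derived from the dose-response curves.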
# CCRF-CEM [3] = assay: Growth inhibition of human CCRF-CEM cells assessed as cell growth at 100 uM incubated for 48 hrs by sulforhodamine B assay relative to control; settings: read-out: Activity; method in brief: as §1
# PC-3 = assay: Growth inhibition of human PC-3 cells assessed as cell growth at 100 uM incubated for 48 hrs by sulforhodamine B assay relative to control; settings: read-out: Activity
# BT-549 = assay: Growth inhibition of human BT-549 cells assessed as cell growth at 0.01 uM incubated for 48 hrs by sulforhodamine B assay relative to control; settings: read-out: Activity
# SK-OV-3 [4] = assay: Growth inhibition of human SK-OV-3 cells assessed as cell growth at 0.1 uM incubated for 48 hrs by sulforhodamine B assay relative to control; settings: read-out: Activity
# TK-10 [5] = assay: Growth inhibition of human TK-10 cells assessed as cell growth at 0.01 uM incubated for 48 hrs by sulforhodamine B assay relative to control; settings: read-out: Activity
# HCT-116 = assay: Growth inhibition of human HCT-116 cells assessed as cell growth at 0.1 uM incubated for 48 hrs by sulforhodamine B assay relative to control; settings: read-out: Activity
# SK-MEL-5 = assay: Growth inhibition of human SK-MEL-5 cells assessed as cell growth at 1 uM incubated for 48 hrs by sulforhodamine B assay relative to control; settings: read-out: Activity
# NCI/ADR-RES = assay: Growth inhibition of human NCI/ADR-RES cells assessed as cell growth at 0.01 uM incubated for 48 hrs by sulforhodamine B assay relative to control; settings: read-out: Activity
# SNB-19 = assay: Growth inhibition of human SNB-19 cells assessed as cell growth at 100 uM incubated for 48 hrs by sulforhodamine B assay relative to control; settings: read-out: Activity
# NCI-H322M = assay: Growth inhibition of human NCI-H322M cells assessed as cell growth at 100 uM incubated for 48 hrs by sulforhodamine B assay relative to control; settings: read-out: Activity
# U-251 = assay: Growth inhibition of human U-251 cells assessed as cell growth at 100 uM incubated for 48 hrs by sulforhodamine B assay relative to control; settings: read-out: Activity
# HOP-62 = assay: Growth inhibition of human HOP-62 cells assessed as cell growth at 0.01 uM incubated for 48 hrs by sulforhodamine B assay relative to control; settings: read-out: Activity
# SW-620 [6] = assay: Growth inhibition of human SW-620 cells assessed as cell growth at 0.1 uM incubated for 48 hrs by sulforhodamine B assay relative to control; settings: read-out: Activity
# SK-OV-3 [7] = assay: Growth inhibition of human SK-OV-3 cells assessed as cell growth at 1 uM incubated for 48 hrs by sulforhodamine B assay relative to control; settings: read-out: Activity
# NCI-H460 = assay: Growth inhibition of human NCI-H460 cells incubated for 48 hrs by sulforhodamine B assay; method in brief: as §2
# KM12 = assay: Growth inhibition of human KM12 cells incubated for 48 hrs by sulforhodamine B assay; method in brief: as §2
# UACC-257 = assay: Growth inhibition of human UACC-257 cells incubated for 48 hrs by sulforhodamine B assay
# Method in brief: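 NCI DTP 60-line human tumour panel. Dose-response curves were run only for ligands active in the initial 10 µM screen. GI50 (concentration giving 50% of maximal inhibition of proliferation) and TGI (concentration giving total growth inhibition) were derived from these curves.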
# SW-620 [8] = assay: Growth inhibition of human SW-620 cells assessed as cell growth at 100 uM incubated for 48 hrs by sulforhodamine B assay relative to control; settings: read-out: Activity
# MDA-MB-435 = assay: Growth inhibition of human MDA-MB-435 cells incubated for 48 hrs by sulforhodamine B assay; settings: for CC50: read-out: LC50 (the source's name); method in brief: as §2
# TK-10 [9] = assay: Growth inhibition of human TK-10 cells assessed as cell growth at 100 uM incubated for 48 hrs by sulforhodamine B assay relative to control; settings: read-out: Activity
# DU-145 = assay: Growth inhibition of human DU-145 cells assessed as cell growth at 1 uM incubated for 48 hrs by sulforhodamine B assay relative to control; settings: read-out: Activity; method in brief: as §1
# HOP-92 [10] = assay: Growth inhibition of human HOP-92 cells assessed as cell growth at 0.1 uM incubated for 48 hrs by sulforhodamine B assay relative to control; settings: read-out: Activity
# HOP-92 [11] = assay: Growth inhibition of human HOP-92 cells assessed as cell growth at 0.01 uM incubated for 48 hrs by sulforhodamine B assay relative to control; settings: read-out: Activity
# SK-MEL-2 = assay: Growth inhibition of human SK-MEL-2 cells assessed as cell growth at 100 uM incubated for 48 hrs by sulforhodamine B assay relative to control; settings: read-out: Activity
# SK-MEL-28 = assay: Growth inhibition of human SK-MEL-28 cells assessed as cell growth at 0.01 uM incubated for 48 hrs by sulforhodamine B assay relative to control; settings: read-out: Activity
# COLO 205 = assay: Growth inhibition of human COLO 205 cells assessed as cell growth at 0.1 uM incubated for 48 hrs by sulforhodamine B assay relative to control; settings: read-out: Activity; method in brief: as §1
# MOLT-4 [12] = assay: Growth inhibition of human MOLT-4 cells incubated for 48 hrs by sulforhodamine B assay; settings: for CC50: read-out: LC50 (the source's name); method in brief: as §2
smiles,measurement,setting,value
Nc1c(C(=O)Nc2ccccc2)sc2nc3c(cc12)CN(Cc1ccccc1)CC3,growth at 0.01 µM,Malme-3M,87%
same,growth at 0.01 µM,786-0,96%
same,growth at 0.01 µM,T47D,99%
same,growth at 0.1 µM,CAKI-1,86%
same,growth at 0.1 µM,MOLT-4 [1],95%
same,growth at 100 µM,SF-295,12%
same,growth at 0.01 µM,CCRF-CEM [2],96%
same,GI50,MDA-MB-231,5.81 µM
same,TGI,MDA-MB-231,> 100 µM
same,CC50,MDA-MB-231,> 100 µM
same,growth at 100 µM,CCRF-CEM [3],36%
same,growth at 100 µM,PC-3,23%
same,growth at 0.01 µM,BT-549,97%
same,growth at 0.1 µM,SK-OV-3 [4],93%
same,growth at 0.01 µM,TK-10 [5],93%
same,growth at 0.1 µM,HCT-116,92%
same,growth at 1 µM,SK-MEL-5,95%
same,growth at 0.01 µM,NCI/ADR-RES,103%
same,growth at 100 µM,SNB-19,25%
same,growth at 100 µM,NCI-H322M,59%
same,growth at 100 µM,U-251,12%
same,growth at 0.01 µM,HOP-62,89%
same,growth at 0.1 µM,SW-620 [6],97%
same,growth at 1 µM,SK-OV-3 [7],96%
same,GI50,NCI-H460,7.51 µM
same,LC50,NCI-H460,> 100 µM
same,TGI,NCI-H460,> 100 µM
same,GI50,KM12,19.1 µM
same,LC50,KM12,> 100 µM
same,TGI,KM12,> 100 µM
same,GI50,UACC-257,52.8 µM
same,LC50 (concentration killing 50% of cells),UACC-257,> 100 µM
same,TGI,UACC-257,> 100 µM
same,growth at 100 µM,SW-620 [8],23%
same,GI50,MDA-MB-435,3430 nM
same,TGI,MDA-MB-435,71.6 µM
same,CC50,MDA-MB-435,> 100 µM
same,growth at 100 µM,TK-10 [9],-7%
same,growth at 1 µM,DU-145,74%
same,growth at 0.1 µM,HOP-92 [10],86%
same,growth at 0.01 µM,HOP-92 [11],92%
same,growth at 100 µM,SK-MEL-2,4%
same,growth at 0.01 µM,SK-MEL-28,100%
same,growth at 0.1 µM,COLO 205,94%
same,GI50,MOLT-4 [12],31.3 µM
same,TGI,MOLT-4 [12],> 100 µM
same,CC50,MOLT-4 [12],> 100 µM
COc1cccc(NC(=O)c2sc3nc4c(cc3c2N)CN(Cc2ccccc2)CC4)c1,growth at 0.01 µM,Malme-3M,97%
same,growth at 0.01 µM,786-0,90%
same,growth at 0.01 µM,T47D,90%
same,growth at 0.1 µM,CAKI-1,91%
same,growth at 0.1 µM,MOLT-4 [1],104%
same,growth at 100 µM,SF-295,-52%
same,growth at 0.01 µM,CCRF-CEM [2],99%
same,GI50,MDA-MB-231,11.4 µM
same,TGI,MDA-MB-231,75.3 µM
same,CC50,MDA-MB-231,> 100 µM
same,growth at 100 µM,CCRF-CEM [3],21%
same,growth at 100 µM,PC-3,-2%
same,growth at 0.01 µM,BT-549,88%
same,growth at 0.1 µM,SK-OV-3 [4],100%
same,growth at 0.01 µM,TK-10 [5],104%
same,growth at 0.1 µM,HCT-116,96%
same,growth at 1 µM,SK-MEL-5,58%
same,growth at 0.01 µM,NCI/ADR-RES,102%
same,growth at 100 µM,SNB-19,14%
same,growth at 100 µM,NCI-H322M,18%
same,growth at 100 µM,U-251,-54%
same,growth at 0.01 µM,HOP-62,80%
same,growth at 0.1 µM,SW-620 [6],99%
same,growth at 1 µM,SK-OV-3 [7],81%
same,GI50,NCI-H460,4.18 µM
same,LC50,NCI-H460,> 100 µM
same,TGI,NCI-H460,30.9 µM
same,GI50,KM12,11.8 µM
same,LC50,KM12,> 100 µM
same,TGI,KM12,40.3 µM
same,GI50,UACC-257,6.52 µM
same,LC50 (concentration killing 50% of cells),UACC-257,> 100 µM
same,TGI,UACC-257,> 100 µM
same,growth at 100 µM,SW-620 [8],-5%
same,GI50,MDA-MB-435,296 nM
same,TGI,MDA-MB-435,11 µM
same,CC50,MDA-MB-435,49 µM
same,growth at 100 µM,TK-10 [9],-55%
same,growth at 1 µM,DU-145,95%
same,growth at 0.1 µM,HOP-92 [10],80%
same,growth at 0.01 µM,HOP-92 [11],90%
same,growth at 100 µM,SK-MEL-2,-28%
same,growth at 0.01 µM,SK-MEL-28,97%
same,growth at 0.1 µM,COLO 205,98%
same,GI50,MOLT-4 [12],21.9 µM
same,TGI,MOLT-4 [12],> 100 µM
same,CC50,MOLT-4 [12],> 100 µM
